Measured values taken from ChEMBL document CHEMBL1240400, “Comparative in vitro activities of nemonoxacin (TG-873870), a novel nonfluorinated quinolone, and other quinolones against clinical isolates” (2010).
≈ marks a conversion by molar mass, not a printed value.

Tests used:
Type in all cases: functional
Streptococcus pneumoniae [1] = assay: Antibacterial activity against Levofloxacin susceptible Streptococcus pneumoniae by broth dilution method
Procedure, shortened: (§1)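 Streptococcus pneumoniae clinical isolates tested by CLSI broth microdilution. A 0.5 McFarland suspension was diluted into Mueller-Hinton broth with 3% lysed horse blood, then tested against serial drug dilutions. Plates were incubated overnight at 35°C in ambient air, and the MIC was read as the lowest inhibitory concentration. Quality control strains were included in each run.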

Klebsiella pneumoniae = assay: Antibacterial activity against Klebsiella pneumoniae by broth dilution method
Procedure, shortened: (§2)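 Broth microdilution per CLSI in panels spanning a dilution range of each agent. Cation-adjusted Mueller-Hinton broth, final inoculum 5 × 10^5 CFU/ml from a 0.5 McFarland suspension. Incubated overnight at 35°C in ambient air, with quality control strains in each run. MIC reported; values at or below the lowest concentration tested are given as that concentration.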

Proteus mirabilis = assay: Antibacterial activity against Proteus mirabilis by broth dilution method
Enterococcus faecium [2] = assay: Antibacterial activity against vancomycin resistant Enterococcus faecium by broth dilution method
Procedure, shortened: (§3)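 Clinical isolates tested by CLSI broth microdilution in panels holding serial twofold drug dilutions in cation-adjusted Mueller-Hinton broth. Final inoculum 5 × 10^5 CFU/ml was made from a 0.5 McFarland suspension. Plates were incubated overnight at 35°C in ambient air, and the MIC was read as the lowest concentration inhibiting growth. Quality control strains were included in each run.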

Enterococcus faecalis [3] = assay: Antibacterial activity against vancomycin resistant Enterococcus faecalis by broth dilution method
Staphylococcus aureus [4] = assay: Antibacterial activity against methicillin susceptible Staphylococcus aureus by broth dilution method
Streptococcus pneumoniae [5] = assay: Antibacterial activity against Levofloxacin resistant Streptococcus pneumoniae by broth dilution method; procedure, shortened: as §1
Neisseria gonorrhoeae [6] = assay: Antibacterial activity against ciprofloxacin resistant Neisseria gonorrhoeae isolates by broth dilution method
Procedure, shortened: (§4)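 Neisseria gonorrhoeae clinical isolates tested by CLSI broth microdilution in Mueller-Hinton broth with 3% lysed horse blood, inoculated from a 0.5 McFarland suspension. Plates were incubated overnight at 35°C in 5% CO2, and the MIC was read as the lowest inhibitory concentration. Quality control strains were included in each run.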

Acinetobacter baumannii = assay: Antibacterial activity against Acinetobacter baumannii by broth dilution method; procedure, shortened: as §2
Pseudomonas aeruginosa = assay: Antibacterial activity against Pseudomonas aeruginosa by broth dilution method
Staphylococcus aureus [7] = assay: Antibacterial activity against ciprofloxacin and methicillin resistant Staphylococcus aureus by broth dilution method; procedure, shortened: as §3
Escherichia coli [8] = assay: Antibacterial activity against ciprofloxacin resistant Escherichia coli by broth dilution method; procedure, shortened: as §3
Staphylococcus aureus [9] = assay: Antibacterial activity against ciprofloxacin susceptible and methicillin resistant Staphylococcus aureus by broth dilution method; procedure, shortened: as §3
Neisseria gonorrhoeae [10] = assay: Antibacterial activity against moxifloxacin resistant Neisseria gonorrhoeae isolates by broth dilution method; procedure, shortened: as §4
Enterococcus faecium [11] = assay: Antibacterial activity against Enterococcus faecium by broth dilution method; procedure, shortened: as §3
Staphylococcus = assay: Antibacterial activity against methicillin resistant coagulase negative Staphylococcus by broth dilution method
Escherichia coli [12] = assay: Antibacterial activity against ciprofloxacin susceptible Escherichia coli by broth dilution method; procedure, shortened: as §2
Streptococcus viridans = assay: Antibacterial activity against Streptococcus viridans by broth dilution method
Procedure, shortened: (§5)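 Streptococci were tested by CLSI broth microdilution in Mueller-Hinton broth with 3% lysed horse blood, seeded from a 0.5 McFarland suspension. Incubated overnight at 35°C in ambient air, with quality control strains in each run. MIC taken over a per-agent dilution range.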

Neisseria gonorrhoeae [13] = assay: Antibacterial activity against levofloxacin resistant Neisseria gonorrhoeae isolates by broth dilution method; procedure, shortened: as §4
Streptococcus agalactiae = assay: Antibacterial activity against Streptococcus agalactiae by broth dilution method; procedure, shortened: as §5
Streptococcus pyogenes = assay: Antibacterial activity against Streptococcus pyogenes by broth dilution method; procedure, shortened: as §5
Enterobacter cloacae = assay: Antibacterial activity against Enterobacter cloacae by broth dilution method
Enterococcus faecalis [14] = assay: Antibacterial activity against Enterococcus faecalis by broth dilution method
[15] = system: Staphylococcus epidermidis; assay: Antibacterial activity against methicillin resistant coagulase negative Staphylococcus epidermidis by broth dilution method
Citrobacter freundii = assay: Antibacterial activity against Citrobacter freundii by broth dilution method; procedure, shortened: as §2
Haemophilus influenzae = assay: Antibacterial activity against Haemophilus influenzae by broth dilution method
Procedure, shortened: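 Broth microdilution per CLSI using Haemophilus Test Medium broth, seeded from a 0.5 McFarland suspension. Incubated overnight at 35°C in ambient air, with quality control strains in each run. MIC read against a tested dilution range; values at the low limit are given as the lowest concentration.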

C[C@H]1COc2c(N3CCN(C)CC3)c(F)cc3c(=O)c(C(=O)O)cn1c23.C[C@H]1COc2c(N3CCN(C)CC3)c(F)cc3c(=O)c(C(=O)O)cn1c23.O [LEVOFLOXACIN]
MIC50 (Streptococcus pneumoniae [1]): 1 µg/mL | MIC90 (Streptococcus pneumoniae [1]): 2 µg/mL | MIC50 (Klebsiella pneumoniae): 2 µg/mL | MIC90 (Klebsiella pneumoniae): > 16 µg/mL | MIC50 (Proteus mirabilis): 2 µg/mL | MIC90 (Proteus mirabilis): > 16 µg/mL | MIC (Enterococcus faecium [2]): 2 µg/mL | MIC50 (Enterococcus faecalis [3]): 2 µg/mL | MIC50 (Staphylococcus aureus [4]): 0.25 µg/mL | MIC90 (Staphylococcus aureus [4]): 1 µg/mL | MIC50 (Streptococcus pneumoniae [5]): 16 µg/mL | MIC90 (Streptococcus pneumoniae [5]): > 16 µg/mL | MIC (Neisseria gonorrhoeae [6]): 2 µg/mL | MIC50 (Acinetobacter baumannii): 2 µg/mL | MIC90 (Acinetobacter baumannii): 16 µg/mL | MIC50 (Pseudomonas aeruginosa): 8 µg/mL | MIC90 (Pseudomonas aeruginosa): > 16 µg/mL | MIC50 (Staphylococcus aureus [7]): 16 µg/mL | MIC90 (Staphylococcus aureus [7]): 16 µg/mL | MIC50 (Escherichia coli [8]): > 16 µg/mL | MIC90 (Escherichia coli [8]): > 16 µg/mL | MIC50 (Staphylococcus aureus [9]): 0.25 µg/mL | MIC90 (Staphylococcus aureus [9]): 0.25 µg/mL | MIC (Neisseria gonorrhoeae [10]): 0.5 µg/mL | MIC50 (Enterococcus faecium [11]): > 16 µg/mL | MIC90 (Enterococcus faecium [11]): > 16 µg/mL | MIC50 (Staphylococcus): 0.5 µg/mL | MIC90 (Staphylococcus): 8 µg/mL | MIC50 (Escherichia coli [12]): 0.5 µg/mL | MIC90 (Escherichia coli [12]): 1 µg/mL | MIC50 (Streptococcus viridans): 1 µg/mL | MIC90 (Streptococcus viridans): 2 µg/mL | MIC (Neisseria gonorrhoeae [13]): 1 µg/mL | MIC50 (Streptococcus agalactiae): 1 µg/mL | MIC90 (Streptococcus agalactiae): 2 µg/mL | MIC50 (Streptococcus pyogenes): 1 µg/mL | MIC90 (Streptococcus pyogenes): 2 µg/mL | MIC50 (Enterobacter cloacae): 2 µg/mL | MIC90 (Enterobacter cloacae): 16 µg/mL | MIC50 (Enterococcus faecalis [14]): 2 µg/mL | MIC90 (Enterococcus faecalis [14]): > 16 µg/mL | MIC50 [15]: 0.5 µg/mL | MIC90 [15]: 8 µg/mL | MIC50 (Citrobacter freundii): 0.12 µg/mL | MIC90 (Citrobacter freundii): 2 µg/mL | MIC50 (Haemophilus influenzae): 0.25 µg/mL | MIC90 (Haemophilus influenzae): 8 µg/mL

COc1c(N2C[C@@H]3CCCN[C@@H]3C2)c(F)cc2c(=O)c(C(=O)O)cn(C3CC3)c12 [MOXIFLOXACIN]
MIC50 (Klebsiella pneumoniae): 4 µg/mL (≈ 9.96 µM) | MIC90 (Klebsiella pneumoniae): > 8 µg/mL | MIC50 (Proteus mirabilis): 8 µg/mL (≈ 19.9 µM) | MIC90 (Proteus mirabilis): > 8 µg/mL | MIC (Enterococcus faecium [2]): 1 µg/mL (≈ 2.49 µM) | MIC50 (Enterococcus faecalis [3]): 0.5 µg/mL (≈ 1.25 µM) | MIC (Streptococcus pneumoniae [5]): 2 µg/mL (≈ 4.98 µM) | MIC50 (Streptococcus pneumoniae [5]): 2 µg/mL (≈ 4.98 µM) | MIC90 (Streptococcus pneumoniae [5]): 8 µg/mL (≈ 19.9 µM) | MIC (Neisseria gonorrhoeae [6]): 2 µg/mL (≈ 4.98 µM) | MIC50 (Acinetobacter baumannii): 1 µg/mL (≈ 2.49 µM) | MIC90 (Acinetobacter baumannii): > 8 µg/mL | MIC50 (Pseudomonas aeruginosa): > 8 µg/mL | MIC90 (Pseudomonas aeruginosa): > 8 µg/mL | MIC50 (Staphylococcus aureus [7]): 4 µg/mL (≈ 9.96 µM) | MIC90 (Staphylococcus aureus [7]): 4 µg/mL (≈ 9.96 µM) | MIC50 (Escherichia coli [8]): > 8 µg/mL | MIC90 (Escherichia coli [8]): > 8 µg/mL | MIC (Neisseria gonorrhoeae [10]): 0.5 µg/mL (≈ 1.25 µM) | MIC50 (Enterococcus faecium [11]): > 8 µg/mL | MIC90 (Enterococcus faecium [11]): > 8 µg/mL | MIC50 (Escherichia coli [12]): 0.5 µg/mL (≈ 1.25 µM) | MIC90 (Escherichia coli [12]): 1 µg/mL (≈ 2.49 µM) | MIC50 (Streptococcus viridans): 0.12 µg/mL (≈ 0.299 µM) | MIC90 (Streptococcus viridans): 0.25 µg/mL (≈ 0.623 µM) | MIC (Neisseria gonorrhoeae [13]): 1 µg/mL (≈ 2.49 µM) | MIC50 (Enterococcus faecalis [14]): 0.5 µg/mL (≈ 1.25 µM) | MIC90 (Enterococcus faecalis [14]): > 8 µg/mL | MIC50 [15]: 0.12 µg/mL (≈ 0.299 µM) | MIC90 [15]: 2 µg/mL (≈ 4.98 µM) | MIC50 (Citrobacter freundii): 0.5 µg/mL (≈ 1.25 µM) | MIC90 (Citrobacter freundii): 8 µg/mL (≈ 19.9 µM) | MIC50 (Haemophilus influenzae): 0.25 µg/mL (≈ 0.623 µM) | MIC90 (Haemophilus influenzae): > 8 µg/mL

COc1c(N2C[C@@H](C)C[C@H](N)C2)ccc2c(=O)c(C(=O)O)cn(C3CC3)c12.O=C(O)CC(O)C(=O)O [NEMONOXACIN MALIC ACID]
MIC50 (Streptococcus pneumoniae [1]): 0.12 µg/mL | MIC90 (Streptococcus pneumoniae [1]): 0.12 µg/mL | MIC50 (Klebsiella pneumoniae): 4 µg/mL | MIC90 (Klebsiella pneumoniae): > 16 µg/mL | MIC50 (Proteus mirabilis): 8 µg/mL | MIC90 (Proteus mirabilis): > 16 µg/mL | MIC50 (Enterococcus faecium [2]): 4 µg/mL | MIC90 (Enterococcus faecium [2]): 8 µg/mL | MIC50 (Enterococcus faecalis [3]): 0.25 µg/mL | MIC90 (Enterococcus faecalis [3]): 4 µg/mL | MIC50 (Staphylococcus aureus [4]): 0.03 µg/mL | MIC90 (Staphylococcus aureus [4]): 0.12 µg/mL | MIC50 (Streptococcus pneumoniae [5]): 1 µg/mL | MIC90 (Streptococcus pneumoniae [5]): 2 µg/mL | MIC (Neisseria gonorrhoeae [6]): 0.25 µg/mL | MIC50 (Acinetobacter baumannii): 4 µg/mL | MIC90 (Acinetobacter baumannii): > 16 µg/mL | MIC50 (Pseudomonas aeruginosa): 16 µg/mL | MIC90 (Pseudomonas aeruginosa): > 16 µg/mL | MIC50 (Staphylococcus aureus [7]): 1 µg/mL | MIC90 (Staphylococcus aureus [7]): 1 µg/mL | MIC50 (Escherichia coli [8]): > 16 µg/mL | MIC90 (Escherichia coli [8]): > 16 µg/mL | MIC50 (Staphylococcus aureus [9]): 0.03 µg/mL | MIC90 (Staphylococcus aureus [9]): 0.06 µg/mL | MIC (Neisseria gonorrhoeae [10]): 0.25 µg/mL | MIC50 (Enterococcus faecium [11]): 4 µg/mL | MIC90 (Enterococcus faecium [11]): 8 µg/mL | MIC50 (Staphylococcus): 0.12 µg/mL | MIC90 (Staphylococcus): 0.5 µg/mL | MIC50 (Escherichia coli [12]): 1 µg/mL | MIC90 (Escherichia coli [12]): 2 µg/mL | MIC50 (Streptococcus viridans): 0.12 µg/mL | MIC90 (Streptococcus viridans): 0.25 µg/mL | MIC (Neisseria gonorrhoeae [13]): 0.25 µg/mL | MIC (Streptococcus agalactiae): 0.12 µg/mL | MIC50 (Streptococcus agalactiae): 0.12 µg/mL | MIC90 (Streptococcus agalactiae): 0.25 µg/mL | MIC50 (Streptococcus pyogenes): 0.12 µg/mL | MIC90 (Streptococcus pyogenes): 0.12 µg/mL | MIC50 (Enterobacter cloacae): 4 µg/mL | MIC90 (Enterobacter cloacae): > 16 µg/mL | MIC50 (Enterococcus faecalis [14]): 0.25 µg/mL | MIC90 (Enterococcus faecalis [14]): 4 µg/mL | MIC50 [15]: 0.12 µg/mL | MIC90 [15]: 0.5 µg/mL | MIC50 (Citrobacter freundii): 0.5 µg/mL | MIC90 (Citrobacter freundii): 4 µg/mL | MIC50 (Haemophilus influenzae): 0.12 µg/mL | MIC90 (Haemophilus influenzae): 4 µg/mL
